Activity calls are given as the source filed them. The rule behind the calls is not given here.
How the values were obtained:
OVCAR-8 = test: Growth inhibition of human OVCAR8 cells by NCI anti-cancer screening method; format: functional
NCI-H23 = test: Growth inhibition of human NCI-H23 cells by NCI anti-cancer screening method; format: functional
NCI [1] = test: Growth inhibition of human […] cells by NCI anti-cancer screening method; format: functional
SF-268 = test: Growth inhibition of human SF268 cells by NCI anti-cancer screening method; format: functional
HCT-116 = test: Growth inhibition of human HCT116 cells by NCI anti-cancer screening method; format: functional
786-0 = test: Growth inhibition of human 786-0 cells by NCI anti-cancer screening method; format: functional
UACC-62 = test: Growth inhibition of human UACC62 cells by NCI anti-cancer screening method; format: functional
ACHN = test: Growth inhibition of human ACHN cells by NCI anti-cancer screening method; format: functional
NCI-H226 = test: Growth inhibition of human NCI-H226 cells by NCI anti-cancer screening method; format: functional
UO-31 = test: Growth inhibition of human UO31 cells by NCI anti-cancer screening method; format: functional
IGROV-1 = test: Growth inhibition of human IGROV1 cells by NCI anti-cancer screening method; format: functional
OVCAR-4 = test: Growth inhibition of human OVCAR4 cells by NCI anti-cancer screening method; format: functional
NCI/ADR-RES = test: Growth inhibition of human NCI/ADR-RES cells by NCI anti-cancer screening method; format: functional
MDA-MB-468 = test: Growth inhibition of human MDA-MB-468 cells by NCI anti-cancer screening method; format: functional
A-375 [2] = test: Induction of apoptosis in human A375 cells assessed as sub-G1 phase accumulation at 4 uM after 24 hrs by propidium iodide staining based flow cytometry; format: functional
Outline: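 A375 cells (5×10^5 per 60 mm dish) were grown 24 h, then treated 24 h at 0–4 µM. Cells were harvested with trypsin-EDTA, fixed in ice-cold 70% ethanol for 30 min at 4 °C, treated with RNase A (1 mg/ml) for 30 min at 37 °C, and stained with propidium iodide. Cell-cycle distribution, including the sub-G1 fraction, was measured by flow cytometry. DMSO-exposed cells were the control.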

SK-OV-3 = test: Growth inhibition of human SKOV3 cells by NCI anti-cancer screening method; format: functional
HT-29 = test: Growth inhibition of human HT-29 cells by NCI anti-cancer screening method; format: functional
SR = test: Growth inhibition of human SR cells by NCI anti-cancer screening method; format: functional
A-375 [3] = test: Increase in p27 protein expression in human A375 cells at 4 uM after 24 hrs by Western blot; format: functional, cell-based
Outline: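 A375 cells (DMEM, 10% FCS, 37 °C, 5% CO2) were treated at 4 µM for 24 h. Lysates were loaded at 30 µg protein/lane on 12% SDS-PAGE and transferred to PVDF. Membranes were blocked 2 h in TBST, incubated with primary antibody overnight at 4 °C (p53 1:100, p27 1:500, NF-κB p65 1:500), then HRP secondary 1 h, with chemiluminescent detection. β-actin was the loading control; untreated and DMSO controls were run.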

LOX IMVI = test: Growth inhibition of human LOXIMVI cells by NCI anti-cancer screening method; format: functional
OVCAR-3 = test: Growth inhibition of human OVCAR3 cells by NCI anti-cancer screening method; format: functional
MDA-MB-231 = test: Growth inhibition of human MDA-MB-231 cells by NCI anti-cancer screening method; format: functional
SN12C = test: Growth inhibition of human SN12C cells by NCI anti-cancer screening method; format: functional
BT-549 = test: Growth inhibition of human BT549 cells by NCI anti-cancer screening method; format: functional
NCI [4] = test: Growth inhibition of human RXF393 cells by NCI anti-cancer screening method; format: functional
SNB-19 = test: Growth inhibition of human SNB19 cells by NCI anti-cancer screening method; format: functional
CAKI-1 = test: Growth inhibition of human Caki1 cells by NCI anti-cancer screening method; format: functional
A498 = test: Growth inhibition of human A498 cells by NCI anti-cancer screening method; format: functional
Nucleic Acid = test: Binding affinity to calf thymus DNA assessed as change in melting temperature at 20 uM at pH 7 incubated for 18 hrs at 37 degC by thermal denaturation assay; format: nucleic-acid assay; details: Bos taurus
Outline: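 CT-DNA (100 µM in phosphate) with 20 µM ligand, 1:5 [PBD]/[DNA], in 10 mM sodium phosphate/1 mM Na2EDTA buffer pH 7.00. Ligand added from methanol solution; incubated at 37 °C for 0 or 18 h. A260 monitored while heating 1 °C/min over 40–90 °C. Tm taken from d(A260)/dT maxima; ΔTm = Tm(DNA+PBD) − Tm(DNA alone). Values are means of at least three determinations, corrected for methanol cosolvent.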

A-375 [5] = test: Decrease in CDK2 protein expression in human A375 cells at 4 uM after 24 hrs by Western blot; format: functional, cell-based
Outline: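 A375 cells treated at 4 µM for 24 h, lysed, protein quantified by Bradford. 30 µg/lane run on 12% SDS-PAGE and transferred to PVDF. Blocked 2 h in TBST with 5% blocker. Probed with rabbit polyclonal CDK2 antibody (1:500) overnight at 4 °C, then HRP secondary (1:2000) 1 h. Chemiluminescent detection; β-tubulin loading control; untreated and DMSO controls.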

NCI-H322M = test: Growth inhibition of human NCI-H322M cells by NCI anti-cancer screening method; format: functional
NCI [6] = test: Growth inhibition of human Hs 578T cells by NCI anti-cancer screening method; format: functional
PC-3 = test: Growth inhibition of human PC3 cells by NCI anti-cancer screening method; format: functional
UACC-257 = test: Growth inhibition of human UACC257 cells by NCI anti-cancer screening method; format: functional

## COc1cc2c(cc1OCCCCCOc1ccc(-n3c(C)nc4ccccc4c3=O)cc1)N=C[C@@H]1CCCN1C2=O
OVCAR-8
  GI50: 340 nM
NCI-H23
  GI50: 230 nM
NCI [1]
  GI50: 190 nM
SF-268
  GI50: 260 nM
HCT-116
  GI50: 150 nM
786-0
  GI50: 170 nM
UACC-62
  GI50: 160 nM
ACHN
  GI50: 290 nM
NCI-H226
  GI50: 160 nM
UO-31
  GI50: 360 nM
IGROV-1
  GI50: 180 nM
OVCAR-4
  GI50: 370 nM
NCI/ADR-RES
  GI50: 1730 nM
MDA-MB-468
  GI50: 160 nM
A-375 [2]
  Activity: 31.52%
SK-OV-3
  GI50: 430 nM
HT-29
  GI50: 260 nM
SR
  GI50: 110 nM
A-375 [3]
  Activity: Active
LOX IMVI
  GI50: 150 nM
OVCAR-3
  GI50: 200 nM
MDA-MB-231
  GI50: 170 nM
SN12C
  GI50: 240 nM
BT-549
  GI50: 110 nM
NCI [4]
  GI50: 210 nM
SNB-19
  GI50: 280 nM
CAKI-1
  GI50: 190 nM
A498
  GI50: 160 nM
Nucleic Acid
  ΔTm: 2.3 °C
A-375 [5]
  Activity: Active
NCI-H322M
  GI50: 260 nM
NCI [6]
  GI50: 160 nM
PC-3
  GI50: 290 nM
UACC-257
  GI50: 390 nM
